Screening data (PubChem)
Apaf1 inhib: inhibitors of human Apaf-1 apoptosome; actives 0.71% (n = 330,000); reconstituted apoptosome caspase-3 activity, DEVD-Rh110 fluorescence; inhibition, % at 20 µM; active = inhibition of at least 40% at 20 µM
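Material: reconstituted apoptosome with Apaf-1, cytochrome c, caspase-9, procaspase-3, dATP / Buffer or medium: pH 7.5 Hepes buffer with CHAPS, BSA, DTT / Also added: cytochrome c with DEVD-Rh110 / Schedule: compound with Apaf-1, dATP, procaspase-3 30 min, then 50 min reaction, room temperature / Technique: rhodamine 110 fluorescence at Ex 480/Em 540 nm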
Mdm2-MdmX inh: disrupts the human Mdm2-MdmX interaction; O15151+Q00987; SaOS-2 split-luciferase Mdm2/MdmX complementation, luminescence; inhibition, % at 8 µM; actives 3% (n = 330,000); AID 485346;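 active = inhibition of at least 50% at 8 µM in the primary screen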
Target sequence (O15151 whole entry, looked up): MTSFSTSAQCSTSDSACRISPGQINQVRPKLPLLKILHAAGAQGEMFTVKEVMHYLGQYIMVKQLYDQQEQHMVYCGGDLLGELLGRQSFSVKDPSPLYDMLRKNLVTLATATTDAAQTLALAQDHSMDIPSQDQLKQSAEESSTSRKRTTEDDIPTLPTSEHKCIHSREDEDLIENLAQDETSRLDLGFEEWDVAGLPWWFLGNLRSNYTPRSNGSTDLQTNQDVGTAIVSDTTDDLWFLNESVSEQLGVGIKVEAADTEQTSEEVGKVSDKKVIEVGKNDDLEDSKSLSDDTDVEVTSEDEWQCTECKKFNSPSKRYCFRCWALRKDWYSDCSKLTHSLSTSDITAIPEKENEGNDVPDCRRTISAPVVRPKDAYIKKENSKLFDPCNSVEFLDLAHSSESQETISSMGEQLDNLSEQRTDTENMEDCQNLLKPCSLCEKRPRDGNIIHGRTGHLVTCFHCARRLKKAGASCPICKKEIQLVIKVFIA
Target sequence (Q00987 whole entry, looked up): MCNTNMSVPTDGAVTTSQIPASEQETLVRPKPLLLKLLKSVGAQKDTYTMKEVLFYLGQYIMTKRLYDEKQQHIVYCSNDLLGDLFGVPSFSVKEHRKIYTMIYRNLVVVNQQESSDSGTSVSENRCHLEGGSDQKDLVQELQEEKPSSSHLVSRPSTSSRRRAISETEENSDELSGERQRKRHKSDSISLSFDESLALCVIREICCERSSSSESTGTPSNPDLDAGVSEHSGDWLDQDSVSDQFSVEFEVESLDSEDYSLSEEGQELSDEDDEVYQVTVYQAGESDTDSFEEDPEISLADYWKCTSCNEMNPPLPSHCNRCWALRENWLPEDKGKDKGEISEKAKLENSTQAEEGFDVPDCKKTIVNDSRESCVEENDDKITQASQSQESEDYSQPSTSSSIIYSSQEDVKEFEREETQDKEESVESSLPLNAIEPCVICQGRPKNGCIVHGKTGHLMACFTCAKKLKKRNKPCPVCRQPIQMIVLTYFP
CHOP UPR activ: activators of apoptotic arm of unfolded protein response (CHOP); actives 0.34% (n = 330,000); AID 449763; activation, % at 10 µM; CHO-CHOP luciferase reporter, UPR activation, luminescence; percent of tunicamycin response over DMSO baseline;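 active = at 10 µM dose, activation of 40% or more, normalized to positive control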
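Test system: CHO-CHOP cells, stable luciferase reporter of PERK-eIF2a-CHOP signalling | Quantity: 500 CHO-CHOP cells per well | Buffer or medium: F12 plus 10% serum | Compound dosing: 10 µM single point, 0.5% DMSO | Schedule: 6 h compound treatment, 37 °C | Signal: Luciferase luminescence | Control set: Tunicamycin high control, DMSO low control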
UBC13 polyUb: blocks human UBC13 polyubiquitin chain formation; actives 0.47% (n = 330,000); TR-FRET; inhibition, % at 20 µM; in the data active = inhibition above about 45%, passing the limit was not always enough
UPR XBP1 act: activators of adaptive arm of unfolded protein response (XBP1); CHO-XBP1 luciferase reporter, IRE1-XBP1 UPR activation, luminescence; percent of tunicamycin response, DMSO as zero; activation, % at 20 µM; actives 0.33% (n = 330,000);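 active = versus positive control, 20 µM dose yields 30% or more activation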
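Signal: luciferase luminescence; Assay system: CHO-XBP1 luciferase reporter cells; Amount: one thousand reporter cells per well; Dosing: 20 µM single concentration, DMSO 1%; Benchmarks: high control tunicamycin 10 µg/mL final, low control DMSO vehicle only; Schedule: 6 h compound exposure at 37 °C, 5% CO2; Evaluation: percent activation relative to tunicamycin reference.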
Mdm2 MdmX conf: confirmation of human Mdm2/MdmX interaction inhibitors | Mdm2-MdmX binding, luminescent assay | inhibition, % at 8 µM | actives 55% (n = 10,000) | AID 489028 | shares compounds with Mdm2-MdmX inh; in the data active = inhibition above about 40%
Full FLuc ctr: full-length luciferase inhibition in Mdm2/MdmX counter-screen. shares compounds with Mdm2-MdmX inh. SaOS-2 full-length luciferase counterscreen, luminescence. inhibition, % at 8 µM. actives 77% (n = 6,200);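 active = mean inhibition at 8 µM reaching about 37%, which flags the compound as non-specific, limit read from the data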;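 note: p53-null SaOS-2 cells with luciferase driven by a doxycycline-inducible promoter; compound on cells about two nights before reading with doxycycline added after day one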
Each line names hits and unclear results; the compound was inactive in the other large screens (follow-up assays come after a bar, where shown). Most compounds without a hit are left out; they make up all but 4.1% or so of the library.

COc1ccc(N(C(=O)CCl)C(C(=O)NC2CCCCC2)c2cccnc2)cc1 (configuration not stated)	Mdm2-MdmX inh 95.6 | Mdm2 MdmX conf 100.1 | Full FLuc ctr 54.1
CC(C)(C)c1ccc(C(=O)NNc2cc(N3CCOCC3)nc(N3CCOCC3)n2)cc1	none
COc1cc(CN2CCC(C(=O)NCC(C)(C)CN(C)C)CC2)ccc1OCc1ccccc1	Mdm2-MdmX inh 92 | Mdm2 MdmX conf 80 | Full FLuc ctr 71
Cc1ccc(-c2ccccc2[C@@H]2C[C@H]3CN(C)C(=O)[C@]34CCCN24)o1	none
CN(C)c1nc(N)c([N+](=O)[O-])c(NCCO)n1	none
CCCCn1c(N)c(N(CC(C)C)C(=O)C2CCCO2)c(=O)[nH]c1=O (configuration not stated)	none
CC1CCN(S(=O)(=O)c2ccc3c(c2)C(=NO)c2cc(S(=O)(=O)N4CCC(C)CC4)ccc2-3)CC1	Mdm2-MdmX inh 100 | Mdm2 MdmX conf 100 | Full FLuc ctr inactive
NS(=O)(=O)c1ccc(N2N=C(c3ccccc3)CC2c2ccccc2)cc1 (configuration not stated)	none
COc1ccc(CNCCC2(Cc3ccccc3)CC(C)N(C)CC2C)cc1OC (configuration not stated)	Mdm2-MdmX inh 61.4 | Mdm2 MdmX conf inactive
CCC(=O)NCc1cc(-c2nn(C)c(=O)c3ccccc23)ccc1C	none
CCCCn1c(=O)[nH]c(=O)c2c1nc(Cn1ncc(Cl)c(Cl)c1=O)n2CCC	Mdm2-MdmX inh 100.2 | Mdm2 MdmX conf 93.2 | Full FLuc ctr 51.5
O=C(N/N=C/c1cc(Br)ccc1O)c1cccc(N2CCCC2=O)c1	Mdm2-MdmX inh 53.8 | Mdm2 MdmX conf 64.7 | Full FLuc ctr inactive
Oc1cccc2cnccc12	none
COc1ccc(/C=N/NC(=O)c2[nH]nc3c2CCc2ccccc2-3)cc1OC	Mdm2-MdmX inh 55.9 | Mdm2 MdmX conf 68.0 | Full FLuc ctr 74.5
Brc1cccc(-c2nc3cccnc3nc2-c2cccc(Br)c2)c1	none
O=C(NC1CC1)C1CCN(S(=O)(=O)c2ccc(Cl)c([N+](=O)[O-])c2)CC1	Mdm2-MdmX inh 96.9 | Mdm2 MdmX conf 74.6 | Full FLuc ctr 58.4
CCn1cc([N+](=O)[O-])c(C(=O)N2N=C(c3ccc4ccccc4c3)CC2c2cc(Br)ccc2O)n1 (configuration not stated)	Mdm2-MdmX inh 99 | Mdm2 MdmX conf 41 | Full FLuc ctr 39
Cc1ccc(-c2nc(C3CCN(S(=O)(=O)c4ccc(C(F)(F)F)cc4)CC3)no2)cc1	Mdm2-MdmX inh 56 | Mdm2 MdmX conf inactive
COc1cc(OC)c2c(-c3cccc(-c4ccoc4)c3)cc(=O)oc2c1	none (no result: UBC13 polyUb)
Nn1c(SCC(=O)Nc2ccc(N3CCOCC3)cc2)nnc1-c1cccc(F)c1	none
CN1CCN(c2ccc(Nc3ccnc4cc(Cl)ccc34)cc2)CC1	Mdm2-MdmX inh 78 | Mdm2 MdmX conf inactive | Full FLuc ctr 51
O=C(COC(=O)/C=C/c1ccc(F)cc1)Nc1ccccc1-c1ccccc1	none
O=[N+]([O-])c1ccc(/C=N/NC(=S)Nc2ccc(Cl)cc2Cl)s1	Mdm2-MdmX inh 62.9 | Mdm2 MdmX conf 69.8 | Full FLuc ctr 52.5
C/C(=C\[C@@H](NP(=O)(c1ccccc1)c1ccccc1)c1ccccc1)CO[Si](c1ccccc1)(c1ccccc1)C(C)(C)C	Mdm2-MdmX inh 76 | Mdm2 MdmX conf inactive
CC(=O)O[C@H]1[C@H](O)[C@H](Oc2c(O)c(C)c3c4c2[C@@H](C)CC[C@@H]4[C@@H](C)C[C@H]3C=C(C)C)O[C@@H](C)[C@H]1O	Mdm2-MdmX inh 73.8 | Mdm2 MdmX conf inactive
NC(=O)CC(NC(=O)Cc1ccc(Br)cc1)c1ccc(N2CCC(Cc3ccccc3)CC2)c([N+](=O)[O-])c1 (configuration not stated)	Mdm2-MdmX inh 71.1 | Mdm2 MdmX conf 54.6 | Full FLuc ctr 48.2
C[C@]12c3[nH]c4ccc(Cl)cc4c3CCN1C(=O)[C@@H](CC(=O)NCCCn1ccnc1)C[C@@H]2C(=O)N1CCCCC1	none (no result: UBC13 polyUb)
Cc1ccc2c(c1)c(N=O)c(O)n2Cc1ccc(Cl)cc1	Mdm2-MdmX inh 60 | Mdm2 MdmX conf inactive
COc1ccc(S(=O)(=O)N2CCC(C)CC2)cc1OC	none
O=C(COc1ccc2c(c1)OCO2)NCc1cccs1	none
CC(C)N(C(=O)[C@H]1C[C@H](CC(=O)NCC23CC4CC(CC(C4)C2)C3)C(=O)N2CCc3c([nH]c4cc(-c5ccco5)ccc34)[C@]12C)C(C)C	Mdm2-MdmX inh 70 (no result: UBC13 polyUb) | Mdm2 MdmX conf inactive
Cc1cc(C(=O)CSc2nnc(-c3ccc(F)cc3)o2)c(C)n1CC1COc2ccccc2O1 (configuration not stated)	Mdm2-MdmX inh 61.8 | Mdm2 MdmX conf inactive
C/C(=N/NC(=O)CCC(=O)Nc1ccc(Br)cc1)c1ccc(Br)cc1	Mdm2-MdmX inh 50.6 | Mdm2 MdmX conf inactive
Cc1occc1-c1nnc(SCC(=O)Nc2nc3ccccc3s2)o1	none
CC1(C)Cc2c(sc(NC(=O)C(=O)N3CCOCC3)c2C(N)=O)CO1	none
Cc1ccc(S(=O)(=O)N2CCC(C(=O)N3CCCC(C(F)(F)F)C3)CC2)cc1C (configuration not stated)	none
Cc1ccc(N(C(=O)CNC(=O)c2ccco2)C(C(=O)NC2CCCCC2)c2ccncc2)cc1F (configuration not stated)	none
CCCCC(=O)NC(c1ccc(N(CC)CC)cc1)c1ccc2cccnc2c1O (configuration not stated)	Mdm2-MdmX inh 83 | Mdm2 MdmX conf 86 | Full FLuc ctr inactive
CCc1cc(SC#N)cc(C)c1NC(=O)CCl	Mdm2-MdmX inh 81 | Mdm2 MdmX conf 41 | Full FLuc ctr 55
COc1ccc(/C=C/C(O)=C2/C(=O)N(C)C3(C)CC2c2ccccc2O3)cc1 (configuration not stated)	Mdm2-MdmX inh 73 | Mdm2 MdmX conf inactive
O=[N+]([O-])c1ccc(-c2nc(NCc3ccccc3)c3ccccc3n2)cc1	Mdm2-MdmX inh 60 | Mdm2 MdmX conf inactive
CCOc1ccc(N2CC(C(=O)Nc3cc(OCC)c(N4CCOCC4)cc3OCC)CC2=O)cc1 (configuration not stated)	none
CC(=O)Nc1ccc(NC(=O)c2cc(=O)c3cc(C)cc(C)c3o2)cc1	Mdm2-MdmX inh 67 | Mdm2 MdmX conf 54 | Full FLuc ctr 90
CN(C(=O)COC(=O)CNC(=O)c1ccccc1F)C1CCCCC1	none
Oc1cccc(Nc2nc(N3CCOCC3)nc(N3CCOCC3)n2)c1	Mdm2-MdmX inh 56 | Mdm2 MdmX conf 43 | Full FLuc ctr 74
CCCC1=C([O-])C2N=CC=CC2=[N+](c2ccccn2)C1=O (configuration not stated)	none
CC1CCN(c2ccc(-c3cccs3)nn2)CC1	Mdm2-MdmX inh 55 | Mdm2 MdmX conf 64 | Full FLuc ctr 40
O=C(CSc1nc(-c2cccs2)nc2ccccc12)NC1CCS(=O)(=O)C1 (configuration not stated)	Mdm2-MdmX inh 61 | Mdm2 MdmX conf inactive
CC(C)(C)c1ccc(-n2nc(C#N)c(Cl)cc2=O)cc1	Mdm2-MdmX inh 100 | Mdm2 MdmX conf 100 | Full FLuc ctr inactive
